According to ChEMBL document CHEMBL3414496, “Synthesis and biological evaluation of novel 2-heteroarylimino-1,3-thiazolidin-4-ones as potential anti-tumor agents” (Eur J Med Chem, 2015):
Active and inactive are the calls of the source. The calls are words filed in the database; no cut-off is given here.

Experiments:
HT-29 [1] = experiment: Induction of cell cycle arrest in human HT-29 cells assessed as accumulation at G2/M phase by propidium iodide staining based flow cytometry (reference value: 30 +/- 2%); format: functional
HT-29 [2] = experiment: Induction of ROS generation in human HT-29 cells at cytotoxic IC50 level after 4 hrs by DCF-DA staining based fluorescence assay; format: functional, cell-based
Method in brief: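 HT29 cells treated two days after seeding, then loaded with 50 µM DCF-DA for 15 min at 37°C. Cells trypsinized, washed and resuspended in PBS, and 30 000 cells/sample read by flow cytometry (FL-1). Expressed as % of DMSO-treated cells; […] for 1 h served as positive control. Triplicates from three independent experiments.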

HT-29 [3] = experiment: Induction of nuclear fragmentation in human HT-29 cells incubated for 2 days by DAPI staining based UV fluorescent microscopy; format: functional, cell-based
Method in brief: (§1)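 HT29 cells in 35 mm dishes treated over two days, fixed in 70% ethanol for 5 min and rinsed with PBS. Stained with 1 µM DAPI in PBS for 15 min and imaged by UV fluorescence microscopy for nuclear morphology.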

HT-29 [4] = experiment: Induction of Nrf2 expression in human HT-29 cells nuclei homogenates over 1 to 6 hrs by Western blotting method; format: functional, cell-based
Method in brief: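 HT29 cells treated and fractionated, and nuclear homogenates immunoblotted with anti-Nrf2 (1:500) after SDS-PAGE and nitrocellulose transfer. Primary antibody overnight at 4°C, HRP secondary and chemiluminescence. Blots stripped and reprobed for GAPDH (1:10 000) for normalization, with the DMSO ratio set to 1.00. Representative of three independent experiments.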

HT-29 [5] = experiment: Induction of cell cycle arrest in human HT-29 cells assessed as accumulation at subG1 phase by propidium iodide staining based flow cytometry (reference value: 6.9 +/- 0.5%); format: functional
HT-29 [6] = experiment: Induction of redox status changes in human HT-29 cells assessed as ROS content in absence of 1 mM ascorbic acid by DCF-DA staining based fluorescence assay (reference value: 100%)
HT-29 [7] = experiment: Induction of chromatin condensation in human HT-29 cells incubated for 2 days by DAPI staining based UV fluorescent microscopy; format: functional, cell-based; method in brief: as §1
MDA-MB-231 = experiment: Cytotoxicity against human MDA-MB-231 cells after 72 hrs by MTT assay; format: functional, cell-based; details: MDA-MB-231, 72 h
Method in brief: (§2)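 Cells seeded at 10^4/well, exposed 24 h later to graded concentrations (0.01–100 µM) for 72 h at 37°C; MTT 0.5 mg/ml for 2 h, formazan dissolved in DMSO, absorbance at 570 nm. […] Colon lines in DMEM, breast lines in RPMI, both with 10% FCS.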

SW-620 = experiment: Cytotoxicity against human SW620 cells after 72 hrs by MTT assay; format: functional, cell-based; details: SW-620, 72 h; method in brief: as §2
HT-29 [8] = experiment: Growth inhibition of human HT-29 cells at cytotoxic IC50 level after 3 days by trypan blue dye exclusion assay; format: functional
Method in brief: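 HT29 cells treated 48 h after seeding, dosed daily with daily medium change over three days; drug diluted in DMSO, controls 0.1% (v/v) DMSO. Cells trypsinized, mixed 1:1 with 0.04% trypan blue, live cells counted by hematimeter. Reported as mitotic index (treated/DMSO count); triplicates from two independent experiments.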

HT-29 [9] = experiment: Induction of autophagy in human HT-29 cells assessed as increase in acidic vesicles by acridine orange staining based flow cytometry; format: functional, cell-based
Method in brief: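 HT29 cells treated for two days with daily medium changes, stained with 1 µg/ml acridine orange for 15 min, then trypsinized and suspended in PBS. FL-3 fluorescence read by flow cytometry on 30 000 cells/sample and expressed in arbitrary units relative to DMSO-treated cells. Triplicates from three independent experiments.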

HT-29 [10] = experiment: Induction of redox status changes in human HT-29 cells assessed as RNS content by DHR123 staining based fluorescence assay (reference value: 100%); format: functional
Method in brief: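 HT29 cells treated two days after seeding, then loaded with 25 µM DHR for 20 min at 37°C. Cells trypsinized and resuspended in PBS, and 30 000 cells/sample read by flow cytometry (FL-1). Expressed as % of DMSO controls. Triplicates from three independent experiments.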

HT-29 [11] = experiment: Induction of cell cycle arrest in human HT-29 cells assessed as accumulation at S phase by propidium iodide staining based flow cytometry (reference value: 23.9 +/- 0.3%); format: functional
HT-29 [12] = experiment: Cytotoxicity against human HT-29 cells after 72 hrs by MTT assay; format: functional, cell-based; details: HT-29, 72 h; method in brief: as §2
HT-29 [13] = experiment: Induction of autophagy in human HT-29 cells assessed as increase in beclin-1 protein expression by Western blotting method; format: functional, cell-based
Method in brief: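 HT29 cells in flasks treated over two days. Total protein homogenates immunoblotted with anti-beclin-1 (1:500), with GAPDH as loading control.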

HT-29 [14] = experiment: Induction of redox status changes in human HT-29 cells assessed as RNS content by DAF-2DA staining based fluorescence assay (reference value: 100%); format: functional
Method in brief: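 HT29 cells treated two days after seeding, then loaded with 1 µM DAF-2DA for 30 min at 37°C. Cells trypsinized and resuspended in PBS, and 30 000 cells/sample measured by flow cytometry (FL-1). Expressed as % of DMSO-treated cells. Triplicates from three independent experiments.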

HT-29 [15] = experiment: Inhibition of cell growth in human HT-29 cells assessed as mitotic index ratio in presence of 1 mM ascorbic acid (reference value: 1.12 +/- 0.03); format: functional
HT-29 [16] = experiment: Reduction in cell growth of human HT-29 cells at cytotoxic IC50 level after 3 days by trypan blue dye exclusion assay; format: functional, cell-based
Method in brief: (§3)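 HT29 cells treated daily from 48 h after seeding, over three days with daily medium changes, in 0.1% (v/v) DMSO vehicle. Cells trypsinised, mixed 1:1 with 0.04% trypan blue, and living cells counted by haemocytometer under microscope. Mitotic index is treated count relative to DMSO control. Triplicate determinations, two independent experiments, mean ± S.E.M.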

MCF7 = experiment: Cytotoxicity against human MCF7 cells after 72 hrs by MTT assay; format: functional, cell-based; details: MCF7, 72 h; method in brief: as §2
[17] = Cytotoxicity against human HCT116 cells after 72 hrs by MTT assay; format: functional, cell-based; details: HCT-116, 72 h; method in brief: as §2
HT-29 [18] = experiment: Induction of mitochondrial membrane potential loss in human HT-29 cells incubated for 2 days by JC1 staining based UV fluorescent microscopy; format: functional, cell-based
Method in brief: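 HT29 cells in dishes exposed to test agents, then 1 µM JC-1 added to the medium for 15 min at 37°C. Cells washed with warm PBS and imaged by fluorescence microscopy for J-aggregates (red channel). 50 µM CCCP for 15 min served as depolarization control.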

HT-29 [19] = experiment: Induction of redox status changes in human HT-29 cells assessed as GSH content by fluorescence based microtiter plate method (reference value: 100%); format: functional
Method in brief: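 HT29 cells exposed 48 h after seeding for 24 h, then extracted into ice-cold 10% perchloric acid with 2 mM EDTA and spun at 15 000 g. GSH in the supernatant measured by a fluorescence microtiter plate method; pellet protein measured by modified Lowry. Values in nmol GSH/mg protein, shown as % of DMSO controls. Triplicates from three experiments.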

HT-29 [20] = experiment: Inhibition of cell growth in human HT-29 cells assessed as mitotic index ratio in absence of 1 mM ascorbic acid (reference value: 1); format: functional; method in brief: as §3
HT-29 [21] = experiment: Induction of redox status changes in human HT-29 cells assessed as ROS content in presence of 1 mM ascorbic acid by DCF-DA staining based fluorescence assay (reference value: 65.7 +/- 4.7%)

Compound | Activity (HT-29 [1]) [%] | Activity (HT-29 [2]) | Activity (HT-29 [3]) | Activity (HT-29 [4]) | Activity (HT-29 [5]) [%] | Activity (HT-29 [6]) [%] | Activity (HT-29 [7]) | IC50 (MDA-MB-231) [nM] | IC50 (SW-620) [nM] | growth inhibition (GI) (HT-29 [8]) [%] | Activity (HT-29 [9]) | Activity (HT-29 [10]) [%] | IC50 (HT-29 [12]) [nM] | Activity (HT-29 [13]) | Activity (HT-29 [14]) [%] | IC50 (MCF7) [nM] | IC50 [17] [nM] | Activity (HT-29 [18]) | Activity (HT-29 [19]) [%] | Ratio (HT-29 [20]) | other results
COc1ccc(/C=C2\S/C(=N\c3csc(-c4ccc(Cl)cc4)c3)NC2=O)cc1 | 80.6 | Active | Active | inactive | 21.6 | 123.1 | Active | 1200 | 28100 | 90 | Active | 85.9 | 3800 | Active | 169.7 | 1000 | 1300 | Active | 88.8 | 0.03 | Activity (HT-29 [11]): 18.2%; Ratio (HT-29 [15]): 0.03; inhibition (HT-29 [16]): Active; Activity (HT-29 [21]): 97%
COc1ccc(/C=C2\S/C(=N\c3csc(-c4ccc(Cl)cc4)c3)NC2=O)cc1OC | 86.4 | Active | Active |  | 20.6 | 141.6 | Active | 1900 | > 50000 | 90 | Active | 83.6 | 10900 | Active | 116.3 | 7600 | 1700 | Active | 108.1 | 0.04 | Activity (HT-29 [11]): 11.3%; Ratio (HT-29 [15]): 0.04; inhibition (HT-29 [16]): Active; Activity (HT-29 [21]): 112.1%
Cc1ccc(/C=C2\S/C(=N\c3csc(-c4ccc(Cl)cc4)c3)NC2=O)cc1 | 84 | Active | Active | inactive | 21.5 | 172 | Active | 900 | 1500 | 90 | Active | 95 | 6400 | Active | 155 | 900 | 1000 | Active | 73.9 | 0.02 | Activity (HT-29 [11]): 14.8%; Ratio (HT-29 [15]): 0.02; inhibition (HT-29 [16]): Active; Activity (HT-29 [21]): 102.5%
CN(C)c1ccc(/C=C2\S/C(=N\c3csc(-c4ccc(Cl)cc4)c3)NC2=O)cc1 | 83.7 | Active | Active | inactive | 29 | 177.8 | Active | 800 | 800 | 90 | Active | 80.1 | 1500 | Active | 294.4 | 400 | 500 | Active | 84.6 | 0.02 | Activity (HT-29 [11]): 14.8%; Ratio (HT-29 [15]): 0.02; inhibition (HT-29 [16]): Active; Activity (HT-29 [21]): 133.6%
CN(C)c1ccc(/C=C2\S/C(=N\c3nc(-c4ccc(Cl)cc4)cs3)NC2=O)cc1 |  |  | Active | inactive |  | 252.5 | Active | 300 | 200 | <25 | Active | 157.6 | 500 | Active | 144.4 | 100 | 200 | Active | 109.1 | 0.13 | 
COc1ccc(/C=C2\S/C(=N\c3nc(-c4ccc(Cl)cc4)cs3)NC2=O)cc1 |  |  | Active | inactive |  |  | Active | 300 | 50 | <25 | Active | 80.9 | 400 | Active | 103.3 | 100 | 400 | Active | 117 |  | 
